Sampled rows, rich in hits. Any-hit rate of the full collection: about 4.9%.
STAT3 activator – activators of IL-6 induced STAT3 signaling; U3A cells, IL-6 STAT3-luciferase reporter, luminescence; 100% = signal with IL-6 EC80 alone; activation (% of control), % at 5.6 µM; 190,000 compounds, 0.91% hits;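 active = activation above the screen-wide mean of compound activation plus 3 SD, cut at about 130% in these data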;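 also: 0% = background luminescence of wells with medium and substrate only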
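Material: STAT3-luciferase reporter U3A cells. Controls: IL-6-treated wells, 100% activation. Read-out: % activation versus median of IL-6-stimulated wells. Probe or stimulus: IL-6 stimulus at 33 ng/mL final. Timing: compound 1 h, then IL-6 6 h at 37 °C. Signal: reporter luminescence signal.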
STAT1 blocker – STAT1 signaling inhibition; NIH 3T3 STAT1-luciferase reporter, IFN-gamma, luminescence; inhibition, % at 5.5 µM; 200,000 compounds, 0.35% hits;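 active = inhibition above a set limit, the mean inhibition across all tested compounds plus 3 SD, cut at about 34% in these data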;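 also: 0% = IFN-gamma with DMSO and 100% = IFN-gamma with 300 µM nifuroxazide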
APP 5'UTR act – APP 5'UTR luciferase reporter activation; activation, % at 2 µM; SH-SY5Y APP 5'UTR luciferase reporter, luminescence; zero percent = DMSO vehicle wells; 190,000 compounds, 1% hits;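 active = activation above a set limit, based on mean plus 3 SD of controls, cut at about 140% in these data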
STAT3 blocker – inhibitors of IL-6 induced STAT3 signaling. U3A cells, IL-6 STAT3-luciferase reporter, luminescence; host cell line lacks STAT1. inhibition, % at 5.5 µM. 190,000 compounds, 0.89% hits. AID 862;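 active = inhibition above the mean inhibition across all screened compounds plus 3 SD, cut at about 44% in these data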;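 also: 0% = DMSO only wells and 100% = 100 µM nifuroxazide control wells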
STAT1 activator – activators of IFN-gamma induced STAT1 signaling. NIH 3T3 STAT1-luciferase reporter, luminescence; 100% = IFN-gamma alone, no compound. activation (% of control), % at 5.5 µM. AID 932. 200,000 compounds, 2.6% hits;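 active = activation above the screen-wide mean activation plus 3 SD, cut at about 130% in these data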;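 also: raw ratio to IFN-gamma control signal so 100% means no change and 0% no light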
NF-kB expr up – raises NF-kB expression in human neuronal cells; NF-kB reporter expression; hits give high values; fold change at 12.5 µM; 190,000 compounds, 1.6% hits; in the data active = fold change above about 3.3
* hit, by the source's call; . = no result given.

SMILES | STAT3 activator | STAT1 blocker | APP 5'UTR act | STAT3 blocker | STAT1 activator | NF-kB expr up
CC(C1CCN(Cc2cn(C)nc2-c2cccc(Cl)c2)CC1)N1CCOCC1 (stereo not drawn) | 96 | -9 | 0 | 15 | 108 | 0.87
c1coc(CNc2nc(-c3cccs3)cs2)c1 | 96 | -31 | 40 | 6 | 127 | 2.5
Cc1ccc2oc(-c3cccc(NC(=S)NC(=O)c4cccs4)c3)nc2c1 | 101 | -20 | 132 | -7 | 118 | 2.6
COc1cc(OC)cc(C(=O)N[C@H](C(=O)Nc2nc(-c3ccc(F)c(F)c3)cs2)C(C)C)c1 | 110 | 4 | 8 | -11 | 96 | 1.2
Cc1nn(-c2ccccc2)c(Cl)c1/C=N/NC(=O)c1ccc(NS(=O)(=O)c2cccs2)cc1 | 113 | -44 | 37 | -11 | 137* | 2.2
c1cnc2nc(-c3ccc4c(c3)OCO4)cn2c1 | 95 | -42 | 62 | 11 | 136* | 2.2
COc1ccc2nc(NC(=O)C3COc4ccccc4O3)sc2c1 (stereo not drawn) | 75 | -12 | 132 | 35 | 111 | 3.4*
CSc1nsc(SCC(=O)Nc2ccc3c(c2)OCCO3)n1 | 97 | -15 | 141* | 5 | 114 | 4*
O=C(Nc1cc(S(=O)(=O)N2CCCCC2)ccc1O)c1ccccc1NS(=O)(=O)c1ccc(F)cc1 | 99 | 1 | -6 | 4 | 99 | 0.98
Nc1nnc(CC(=O)N/N=C/c2cccc(OCCOc3ccccc3)c2)s1 | 111 | -31 | 90 | -8 | 129* | 1.5
O=C(CCCl)N(Cc1nc2ccccc2c(=O)[nH]1)Cc1cccs1 | 101 | -2 | 0 | 1 | 100 | 1.2
N=c1c(C(=O)NCc2ccccc2)cc2c(=O)n3ccccc3nc2n1Cc1ccco1 | 93 | 1 | 16 | 15 | 99 | 12*
COc1ccc(C(=O)Nc2nc(C)c(C)s2)cc1OC | 100 | -43 | 104 | 4 | 139* | 1.9
COc1ccc(N2C(=O)C3C(c4ccc(C(=O)O)cc4)NC(Cc4ccccc4)(C(=O)O)C3C2=O)c([N+](=O)[O-])c1 (stereo not drawn) | 98 | -6 | -1 | 7 | 103 | 1.1
CN1CCN(c2ccc(NC(=O)c3ccc4c(c3)OCCO4)cc2)CC1 | 107 | -37 | 141* | 0 | 132* | 1.6
Cc1ccc(C2(c3ccc(C)cc3)CC2C(=O)NCc2cccnc2)cc1 (stereo not drawn) | 104 | 4 | -9 | -1 | 96 | 1.3
Cc1ccccc1N=C1Nc2ccccc2CS1 | 80 | -28 | 105 | 33 | 126 | 4.6*
CN(C)c1ccc(/C=N/NC(=O)c2ccccc2Cl)cc1 | 104 | -30 | -9 | -1 | 127 | 2.1
O=C(NCC1CCCO1)C(c1ccccn1)N(Cc1ccccc1Cl)C(=O)CN1C(=O)c2ccccc2S1(=O)=O (stereo not drawn) | 102 | -2 | 15 | 1 | 100 | 1.2
CC(C)(C)C(=O)Nc1nc(-c2ccc3c(c2)OCO3)cs1 | 109 | -42 | 157* | -14 | 139* | 5.7*
COCCOCCn1c(/C=C/c2ccccc2)nc2ccccc21 | 78 | -42 | 166* | 31 | 135* | 6*
Nc1nn2cc(-c3ccccc3)nc2c2ccccc12 | 135* | -47 | 198* | -40 | 143* | 0.97
COc1ccc(N=C2CC(C)(C)CC(=O)/C2=C(/O)c2ccccc2)cc1 | 97 | -5 | 7 | 6 | 102 | 0.97
Cc1sc2c(c1C)CN(CCN1CCOCC1)CN2C(=O)c1ccccc1 | 127 | -27 | 6 | -32 | 124 | 1.7
c1ccc(-c2noc(-c3ccc4c(c3)OCO4)n2)nc1 | 12 | 54* | -30 | 107* | 49 | 0.68
COCC1CCN(Cc2nc(-c3cccs3)no2)C1 (stereo not drawn) | 101 | -37 | 49 | 5 | 135* | .
N#Cc1c(N)nc2c(c1-c1ccccc1)CCC2 | 117 | -29 | 70 | -11 | 125 | 1.4
Cc1nc(/C=C\C(=O)O)c2cc(C)oc2n1 | 102 | -4 | 6 | 4 | 104 | .
COc1ccc(-n2c(O)c(C=Nc3ccccc3)c3ccccc3c2=O)cc1 | 82 | -14 | 8 | 25 | 111 | 1.1
